Reference: ChEMBL document CHEMBL1141291, “Bioactive constituents of the roots of Polyalthia cerasoides” (J Nat Prod, 2007)
In brackets after ≈: the same amount, converted by molar mass. Activity calls are given as the source filed them. The rule behind the calls is not given here.

Legend:
[1] = test system: Mycobacterium tuberculosis; test: Antituberculosis activity against Mycobacterium tuberculosis H37Ra by microplate alamar blue assay; format: functional
Plasmodium falciparum = test: Antimalarial activity against multidrug-resistant Plasmodium falciparum K1 in [3H]hypoxanthine incorporation microculture radioisotope assay; format: functional, organism-based
Procedure, shortened: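 P. falciparum K1 maintained in culture by the Trager and Jensen method. Growth was measured in vitro by [3H]-hypoxanthine uptake in a microculture radioisotope format (Desjardins method). IC50 is the concentration giving 50% reduction in parasite growth. Artemisinin was the standard.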

NCI-H187 = test: Cytotoxicity against human NCI-H187 cells; format: functional, cell-based
Procedure, shortened: (§1)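 Tested on human epidermoid carcinoma (KB), breast cancer (BC1) and small cell lung cancer (NCI-H187) cell lines. Growth was read by a colorimetric method following Skehan and co-workers. Ellipticine was run as the reference substance.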

[2] = Cytotoxicity against human BC1 cells; format: functional, cell-based; procedure, shortened: as §1
KB = test: Cytotoxicity against human KB cells; format: functional, cell-based; procedure, shortened: as §1

Compound `NC[C@H]1O[C@H](O[C@H]2[C@H](O)[C@@H](O[C@H]3O[C@H](CO)[C@@H](O)[C@H](N)[C@H]3O)[C@H](N)C[C@@H]2N)[C@H](O)[C@@H](O)[C@@H]1O.O=S(=O)(O)O` [KANAMYCIN SULFATE] has an MIC [1] of 2.5 µg/mL.

In the case of `COc1ccc(C[C@H]2c3cc(OC)c(OC)cc3CCN2C)cc1O` [LAUDANIDINE], the IC50 (Plasmodium falciparum) is reported as 7 µg/mL (≈ 20.4 µM), the IC50 (NCI-H187) is reported as over 5 µg/mL and the Activity [1] is reported as “inactive”. It also gave an IC50 [2] of over 5 µg/mL and an IC50 (KB) of over 5 µg/mL.

With `COc1cc2c(cc1O)[C@H](Cc1ccc(OC)c(OC)c1)N(C)CC2` [CODAMINE] the IC50 (Plasmodium falciparum) was 4.2 µg/mL (≈ 12.2 µM), the IC50 (NCI-H187) was over 5 µg/mL and the Activity [1] was “inactive”. The IC50 [2] was over 5 µg/mL and the IC50 (KB) was over 5 µg/mL.

For `Cc1c2ccncc2c(C)c2c1[nH]c1ccccc12` [ELLIPTECINE], the IC50 (NCI-H187) was 0.32 µg/mL (≈ 1.3 µM), the IC50 [2] was 0.26 µg/mL (≈ 1.06 µM) and the IC50 (KB) was 0.36 µg/mL (≈ 1.46 µM).

With `COc1ccc2c(c1)c(-c1c3c4c(cc5c(c4c4ccc(OC)cc14)OCO5)CCN3)c1c3c(cc4c(c32)OCO4)CCN1` [BIDEBILINE E] the IC50 (Plasmodium falciparum) was 4.2 µg/mL (≈ 7.18 µM) and the MIC [1] was 6.25 µg/mL (≈ 10.7 µM).

Compound `NNC(=O)c1ccncc1` [ISONIAZID] has an MIC [1] of 0.05 µg/mL (≈ 0.365 µM).

`C[C@@H]1CC[C@H]2[C@@H](C)C(=O)O[C@@H]3O[C@@]4(C)CC[C@@H]1[C@]32OO4` [ARTEMISININ] gave an IC50 (Plasmodium falciparum) of 0.001 µg/mL (≈ 0.00354 µM).

With `C=C1CC[C@@H]2O[C@]2(C)CC[C@@H]2[C@@H]1CC2(C)C` the IC50 (Plasmodium falciparum) was 2.8 µg/mL (≈ 12.7 µM), the IC50 (NCI-H187) was 19.5 µg/mL (≈ 88.5 µM) and the Activity [1] was “inactive”. The IC50 [2] was over 5 µg/mL and the IC50 (KB) was over 5 µg/mL.

With `C/C1=C\CC/C(C)=C/CC(C)(C)/C=C/C1` [ALPHA-HUMULONE] the Activity (Plasmodium falciparum) was “inactive”, the IC50 (NCI-H187) was over 5 µg/mL and the MIC [1] was 6.25 µg/mL (≈ 30.6 µM). For the same compound, the IC50 [2] was over 5 µg/mL and the IC50 (KB) was over 5 µg/mL.

Compound `CCCCC#CC#CC#CCCCCCCCC(=O)O` has an IC50 (Plasmodium falciparum) of 5 µg/mL (≈ 18.4 µM), an IC50 (NCI-H187) of over 5 µg/mL and an MIC [1] of 6.25 µg/mL (≈ 22.9 µM). It also gave an IC50 [2] of 13 µg/mL (≈ 47.7 µM) and an IC50 (KB) of over 5 µg/mL.
